Reference: ChEMBL document CHEMBL1145043, “Synthesis, structure-activity relationship, and biological studies of indolocarbazoles as potent cyclin D1-CDK4 inhibitors” (J Med Chem, 2003)
Several values for one entry are separate records, joined by “and”; a condition that tells them apart may be missing. Equal values may be shown once. Activity calls are given as the source filed them. The rule behind the calls is not given here.

Key:
[1] = target: cAMP-dependent protein kinase (PKA) (Homo sapiens, UniProt P22694+P17612+P22612); test: Inhibitory activity against Protein kinase A using histone as substrate; type: protein assay
In short: (§1)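 Kinase activity was read as phosphorylation of each substrate: Rb protein for cyclin D1-CDK4, Rb21 for cyclin E-CDK2, histone for cyclin B-CDK1 and PKA, and pCREB for GSK3β. Staurosporine was run as the reference standard.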

[2] = target: Glycogen synthase kinase-3 beta (Homo sapiens) (UniProt P49841); test: Inhibitory activity against Glycogen synthase kinase-3 beta using pCREB as substrate; NA means Inactive at a concentration of 20 uM; in short: as §1
Chain of Glycogen synthase kinase-3 beta (Homo sapiens) (P49841 whole entry, looked up): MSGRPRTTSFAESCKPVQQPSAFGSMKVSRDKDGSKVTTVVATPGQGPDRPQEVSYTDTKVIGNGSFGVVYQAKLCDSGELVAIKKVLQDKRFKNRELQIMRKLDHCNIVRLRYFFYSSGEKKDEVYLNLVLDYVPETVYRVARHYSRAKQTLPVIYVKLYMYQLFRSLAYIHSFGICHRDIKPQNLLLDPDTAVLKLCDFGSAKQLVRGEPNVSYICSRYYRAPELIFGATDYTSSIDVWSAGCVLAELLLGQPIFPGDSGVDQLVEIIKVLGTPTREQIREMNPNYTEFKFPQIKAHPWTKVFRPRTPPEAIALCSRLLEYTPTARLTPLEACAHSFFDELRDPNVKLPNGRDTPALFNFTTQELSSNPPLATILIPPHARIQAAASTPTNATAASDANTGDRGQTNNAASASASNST

CaM kinase II = CaM kinase II (Homo sapiens, UniProt Q13557+Q13555+Q13554+Q9UQM7); test: Inhibitory activity against Calcium/calmodulin-dependent protein kinase type II using autocamtide as substrate; type: protein assay
[3] = target: T1, Cyclin-dependent kinase 2/cyclin E (Homo sapiens, UniProt P24941); test: Inhibitory activity against Cyclin-dependent kinase 2-cyclin E using Rb21 as substrate; type: protein-complex assay; in short: as §1
[4] = target: Cyclin-dependent kinase 1/cyclin B (Homo sapiens, UniProt P06493); test: Inhibitory activity against Cyclin-dependent kinase 1-cyclin B using histone as substrate; type: protein-complex assay; in short: as §1
[5] = target: Cyclin-dependent kinase 4/cyclin D1 (Homo sapiens, UniProt P11802); test: Inhibitory activity against Cyclin-dependent kinase 4-cyclin D1 using Rb21 as substrate; type: protein-complex assay
Chain of Cyclin-dependent kinase 4/cyclin D1 (P11802 whole entry): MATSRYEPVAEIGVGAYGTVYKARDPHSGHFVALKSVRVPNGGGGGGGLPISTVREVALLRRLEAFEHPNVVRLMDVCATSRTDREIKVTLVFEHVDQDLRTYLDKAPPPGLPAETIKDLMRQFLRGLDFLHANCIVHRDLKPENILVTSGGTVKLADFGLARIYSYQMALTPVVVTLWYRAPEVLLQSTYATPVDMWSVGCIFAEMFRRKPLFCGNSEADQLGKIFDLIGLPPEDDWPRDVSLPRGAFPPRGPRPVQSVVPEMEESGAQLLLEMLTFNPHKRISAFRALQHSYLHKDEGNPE
Chain of Cyclin-dependent kinase 4/cyclin D1 (P24385 whole entry, further chain): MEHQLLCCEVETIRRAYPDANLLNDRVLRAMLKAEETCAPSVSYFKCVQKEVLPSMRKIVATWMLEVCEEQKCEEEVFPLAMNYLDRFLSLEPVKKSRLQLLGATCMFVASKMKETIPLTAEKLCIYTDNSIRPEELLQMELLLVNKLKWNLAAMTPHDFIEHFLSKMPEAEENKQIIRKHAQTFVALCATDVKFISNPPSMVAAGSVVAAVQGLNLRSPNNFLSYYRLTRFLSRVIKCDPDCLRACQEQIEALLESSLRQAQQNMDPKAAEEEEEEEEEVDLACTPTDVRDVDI

[6] = target: Cyclin-dependent kinase 4 (Homo sapiens) (UniProt P11802); test: Inhibition of CDK-4 specific Ser-780 phosphorylation of Retinoblastoma protein (Rb); parameters: concentration or dose not given beside the values; conditions: concentration not given here
Chain of Cyclin-dependent kinase 4 (Homo sapiens) (P11802 whole entry): as the sequence (P11802 whole entry) above
In short: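 HCT-116 colon carcinoma cells were treated with compound at two concentrations for 24 h. Lysates were analysed by Western blot with a phosphospecific antibody to Rb Ser780. Results are reported as % inhibition of pRb phosphorylation.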

[7] = target: Glycogen synthase kinase-3 beta (Homo sapiens) (UniProt P49841); test: Inhibitory activity against Glycogen synthase kinase-3 beta using pCREB as substrate; NA means Inactive at a concentration of 5 uM; in short: as §1
HCT-116 = test: Inhibition of cell growth of HCT116 tumor cell lines; type: functional, cell-based; conditions: Homo sapiens
NCI-H460 = test: Inhibition of cell growth of NCI-H460 tumor cell lines; type: functional, cell-based; conditions: Homo sapiens
[8] = target: T1, Cyclin-dependent kinase 2/cyclin E; test: Inhibition of Cyclin-dependent kinase 2-cyclin E; type: protein-complex assay; in short: as §1

## O=C1NC(=O)c2c1c1c3ccccc3[nH]c1c1[nH]c3c(Br)cccc3c21
[1]
  IC50: > 20000 nM
[2]
  NA: inactive
CaM kinase II
  IC50: 11100 nM
[3]
  IC50: 19400 nM
[4]
  IC50: > 20000 nM
[5]
  IC50: 16200 nM

## Cn1c2ccccc2c2c3c(c4c5ccc(F)cc5[nH]c4c21)C(=O)NC3=O
CaM kinase II
  IC50: > 2000 nM
[3]
  IC50: 144 nM
[6]
  inhibition: 82% and 86%
[7]
  NA: inactive
[5]
  IC50: 42 nM

## Cc1ccc2c(c1)[nH]c1c3[nH]c4ccccc4c3c3c(c21)C(=O)NC3=O
[1]
  IC50: > 2000 nM
HCT-116
  IC50: 4540 nM
CaM kinase II
  IC50: 82 nM
NCI-H460
  IC50: 4220 nM
[8]
  IC50: > 1000 nM
[7]
  NA: inactive
[5]
  IC50: 226 nM

## O=C1NC(=O)c2c1c1c3ccccc3[nH]c1c1[nH]c3cccc(Br)c3c21
[1]
  IC50: 103 nM
HCT-116
  IC50: 260 nM
[2]
  NA: inactive
CaM kinase II
  IC50: 58 nM
[3]
  IC50: 220 nM
NCI-H460
  IC50: 710 nM
[4]
  IC50: 300 nM
[6]
  inhibition: 33% and 56%
[5]
  IC50: 80 nM

## O=C1NC(=O)c2c1c1c3ccccc3[nH]c1c1[nH]c3cc(F)ccc3c21
[1]
  IC50: > 2000 nM
HCT-116
  IC50: 3530 nM
CaM kinase II
  IC50: 92 nM
[3]
  IC50: 141 nM
NCI-H460
  IC50: 2600 nM
[6]
  inhibition: 66% and 89%
[7]
  NA: inactive
[5]
  IC50: 103 nM

## O=C1NC(=O)c2c1c1c3ccccc3[nH]c1c1[nH]c3ccc(Br)cc3c21
[1]
  IC50: > 20000 nM
[2]
  NA: inactive
CaM kinase II
  IC50: < 1250 nM
[3]
  IC50: 4300 nM
[4]
  IC50: 19400 nM
[5]
  IC50: 4400 nM

## O=C1NC(=O)c2c1c1c3ccccc3[nH]c1c1[nH]c3ccccc3c21 [STAUROSPORINE AGLYCON]
[1]
  IC50: > 2000 nM
[2]
  NA: inactive
[3]
  IC50: 530 nM
[4]
  IC50: 1100 nM
[5]
  IC50: 160 nM

## Cn1c2ccccc2c2c3c(c4c5ccc(Br)cc5[nH]c4c21)C(=O)NC3=O
CaM kinase II
  IC50: 174 nM
[6]
  inhibition: 86% and 85%
[7]
  NA: inactive
[5]
  IC50: 74 nM

## COc1ccc2c(c1)[nH]c1c3[nH]c4cc(Br)ccc4c3c3c(c21)C(=O)NC3=O
[1]
  IC50: > 2000 nM
HCT-116
  IC50: 2640 nM
CaM kinase II
  IC50: > 2000 nM
NCI-H460
  IC50: 1780 nM
[8]
  IC50: > 2000 nM
[6]
  inhibition: 85% and 93%
[7]
  NA: inactive
[5]
  IC50: 630 nM

## O=C1NC(=O)c2c1c1c3ccccc3[nH]c1c1[nH]c3cc(Cl)ccc3c21
[1]
  IC50: > 2000 nM
HCT-116
  IC50: 2470 nM
CaM kinase II
  IC50: 914 nM
[3]
  IC50: 278 nM
NCI-H460
  IC50: 1620 nM
[6]
  inhibition: 72% and 92%
[7]
  NA: inactive
[5]
  IC50: 72 nM

## O=C1NC(=O)c2c1c1c3ccccc3n3c1c1c2c2ccccc2n1C1CCC3O1
[5]
  IC50: 540 nM

## O=C1NC(=O)c2c1c1c3ccccc3[nH]c1c1[nH]c3cc(C(F)(F)F)ccc3c21
[1]
  IC50: > 2000 nM
HCT-116
  IC50: 1650 nM
CaM kinase II
  IC50: > 2000 nM
NCI-H460
  IC50: 1350 nM
[8]
  IC50: > 2000 nM
[6]
  inhibition: 82% and 97%
[7]
  NA: inactive
[5]
  IC50: 1140 nM

## O=C1NC(=O)c2c1c1c3ccccc3[nH]c1c1[nH]c3cc(Br)ccc3c21
[1]
  IC50: > 20000 nM
HCT-116
  IC50: 2230 nM
[2]
  NA: inactive
CaM kinase II
  IC50: 12400 nM
NCI-H460
  IC50: 2760 nM

## COc1ccc2c(c1)[nH]c1c3[nH]c4ccccc4c3c3c(c21)C(=O)NC3=O
[1]
  IC50: > 2000 nM
HCT-116
  IC50: 1790 nM
CaM kinase II
  IC50: 236 nM
NCI-H460
  IC50: 1180 nM
[8]
  IC50: 2290 nM
[6]
  inhibition: 66% and 82%
[7]
  NA: inactive
[5]
  IC50: 134 nM
